One data set has as its system SH-SY5Y. Put plainly: Cytotoxicity against human SH-SY5Y cells assessed as reduction in cell viability incubated for 72 hrs by MTT assay. It is filed as functional, cell-based. In outline: (§1)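 MTT viability assay. Cells kept in DMEM with 10% FBS at 37 °C and 5% CO2. Seeded at 5×10^3 cells per well and exposed to a range of compound concentrations from 20 mM DMSO stocks. IC50 is the mean of triplicate measurements.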
For orientation: Formazan colour is commonly taken as a measure of viable cells.

In a further data set the test system is MDA-MB-231. Description: Cytotoxicity against human MDA-MB-231 cells assessed as reduction in cell viability incubated for 72 hrs by MTT assay. It is filed as functional, cell-based. As to conditions: MDA-MB-231, 72 h. The procedure, abridged:
as §1

The test system of the next data set is PC-3. Put plainly: Cytotoxicity against human PC-3 cells assessed as reduction in cell viability incubated for 72 hrs by MTT assay. It is filed as functional, cell-based. As to conditions: PC-3, 72 h. The procedure, abridged:
as §1

Data set [1] in a line: Solubility of compound in water. It is filed as physicochemical. The settings on record: buffer.
The target of a further data set is T1, Aurora kinase A (Homo sapiens, UniProt O14965).
T1 sequence (O14965 whole entry): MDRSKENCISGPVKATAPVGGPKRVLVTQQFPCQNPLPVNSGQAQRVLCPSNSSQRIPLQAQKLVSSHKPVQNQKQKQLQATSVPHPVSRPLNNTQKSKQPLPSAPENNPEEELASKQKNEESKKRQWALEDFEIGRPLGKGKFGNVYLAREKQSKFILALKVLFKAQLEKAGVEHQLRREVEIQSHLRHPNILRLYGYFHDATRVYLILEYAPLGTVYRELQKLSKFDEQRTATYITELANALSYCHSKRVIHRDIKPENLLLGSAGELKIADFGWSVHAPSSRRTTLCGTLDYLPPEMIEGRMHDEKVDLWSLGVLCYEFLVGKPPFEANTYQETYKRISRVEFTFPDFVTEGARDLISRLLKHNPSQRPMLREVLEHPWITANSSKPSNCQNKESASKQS
Description: Inhibition of Aurora A (unknown origin) incubated for 1 hrs by HTRF assay. On the technique in general: Time-resolved FRET reads energy transfer from a long-lived donor to a nearby acceptor.

In another data set the target is Aurora kinase B (Homo sapiens, UniProt Q96GD4). Description: Inhibition of Aurora B (unknown origin) incubated for 1 hrs by HTRF assay.
Chain of Aurora kinase B (Q96GD4 whole entry): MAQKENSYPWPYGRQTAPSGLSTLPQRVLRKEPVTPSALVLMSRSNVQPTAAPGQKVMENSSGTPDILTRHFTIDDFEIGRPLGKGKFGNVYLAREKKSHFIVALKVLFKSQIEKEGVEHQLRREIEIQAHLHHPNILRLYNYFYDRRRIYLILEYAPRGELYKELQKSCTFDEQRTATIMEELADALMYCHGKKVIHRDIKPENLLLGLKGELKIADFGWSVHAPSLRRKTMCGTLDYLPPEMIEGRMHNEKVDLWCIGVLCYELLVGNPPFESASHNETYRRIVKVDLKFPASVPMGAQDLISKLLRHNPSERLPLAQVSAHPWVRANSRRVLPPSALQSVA

This is an account of results in ChEMBL document CHEMBL4765263, “Design, synthesis, biological evaluation of 6-(2-amino-1H-benzo[d]imidazole-6-yl)quinazolin-4(3H)-one derivatives as novel anticancer agents with Aurora kinase inhibition” (Eur J Med Chem, 2020).

Molecules are shown by their SMILES. Bounds are passed on as bounds.

Consider `CCS(=O)(=O)Nc1nc2ccc(-c3ccc4ncn(CC(=O)N5CCOCC5)c(=O)c4c3)cc2[nH]1`, for which the IC50 in the data set on SH-SY5Y, in the data set on MDA-MB-231 and with PC-3 was greater than 20 µM in each case.

With `CN(C)C(=O)Nc1nc2ccc(-c3ccc4ncn(CCN5CCOCC5)c(=O)c4c3)cc2[nH]1`, the values for the IC50 in the data set on SH-SY5Y, in the data set with MDA-MB-231 and in the data set with PC-3 were 3.92 µM, 4.85 µM and 6.45 µM, respectively. In addition, the solubility entry in data set [1] is listed as “Soluble”.

`CCCCC(=O)Nc1nc2ccc(-c3ccc4ncn(CCN5CCOCC5)c(=O)c4c3)cc2[nH]1`: the figures for the IC50 in the data set with SH-SY5Y, with MDA-MB-231 and in the data set on PC-3 were 4.19 µM, 3.85 µM and 6.54 µM, respectively.

With `Cc1cc(Nc2cc(N3CCN(C)CC3)nc(/C=C/c3ccccc3)n2)n[nH]1` [ENMD-2076], the concentration for half-maximal inhibition (IC50) was 0.48 µM with MDA-MB-231 and 0.67 µM with PC-3.

Turning to `CCC(=O)Nc1nc2ccc(-c3ccc4ncn(CCN5CCCCC5)c(=O)c4c3)cc2[nH]1`, the figures for the half-inhibitory concentration (IC50) in the data set on SH-SY5Y, in the data set on MDA-MB-231 and with PC-3 were 4.02 µM, 1.23 µM and 6.57 µM, respectively.

Consider `CCC(=O)Nc1nc2ccc(-c3ccc4ncn(CCCN5CCOCC5)c(=O)c4c3)cc2[nH]1`, for which the half-maximal inhibitory concentration (IC50) in the data set with SH-SY5Y was 1.68 µM; in the data set with MDA-MB-231, 1.22 µM; with PC-3, 3.21 µM.

Regarding `CCS(=O)(=O)Nc1nc2ccc(-c3ccc4ncn(C)c(=O)c4c3)cc2[nH]1`, the IC50 in the data set with SH-SY5Y, in the data set with MDA-MB-231 and in the data set with PC-3 was greater than 20 µM each time.

Consider `CCN(CC)C(=O)Nc1nc2ccc(-c3ccc4ncn(CCN5CCOCC5)c(=O)c4c3)cc2[nH]1`, for which the IC50 worked out at 2.52 µM in the data set with SH-SY5Y, 1.76 µM in the data set on MDA-MB-231 and 8.13 µM in the data set with PC-3. For the same molecule, the solubility result in data set [1] is “Soluble”.

`O=C(Nc1nc2ccc(-c3ccc4ncn(CCN5CCOCC5)c(=O)c4c3)cc2[nH]1)c1ccccc1`: the IC50 with SH-SY5Y, with MDA-MB-231 and in the data set on PC-3 was greater than 20 µM each time.

On to `O=C(Nc1nc2ccc(-c3ccc4ncn(CCN5CCOCC5)c(=O)c4c3)cc2[nH]1)C1CC1`, for which the IC50 in the data set with SH-SY5Y worked out at 7.33 µM; in the data set with MDA-MB-231, 1.61 µM; in the data set on PC-3, 11.2 µM.

As to `CCCCn1cnc2ccc(-c3ccc4nc(NC(=O)CC)[nH]c4c3)cc2c1=O`, the IC50 in the data set with SH-SY5Y, in the data set with MDA-MB-231 and in the data set on PC-3 was greater than 20 µM each time.

For the molecule `CCC(=O)Nc1nc2ccc(-c3ccc4ncn(CCc5c[nH]c6ccccc56)c(=O)c4c3)cc2[nH]1`, the IC50 with SH-SY5Y came to 1.23 µM; against Aurora kinase A, 27.1 nM; at Aurora kinase B, 330 nM; in the data set with MDA-MB-231, 0.55 µM; with PC-3, 1.67 µM. The solubility result in data set [1] is reported as “Insoluble”.

Consider `CCC(=O)Nc1nc2ccc(-c3ccc4ncn(CC(=O)N5CCOCC5)c(=O)c4c3)cc2[nH]1`, for which the IC50 with SH-SY5Y, in the data set with MDA-MB-231 and in the data set with PC-3 was greater than 20 µM throughout.

As to `O=C(Nc1nc2ccc(-c3ccc4ncn(CCN5CCOCC5)c(=O)c4c3)cc2[nH]1)C1CCCCC1`, the IC50 came to 14.2 µM with SH-SY5Y, 10.2 µM in the data set on MDA-MB-231 and 16.5 µM with PC-3.

For `CCC(=O)Nc1nc2ccc(-c3ccc4nc(CN5CCN(C(=O)CC)CC5)n(C)c(=O)c4c3)cc2[nH]1`, the values for the IC50 in the data set with SH-SY5Y, in the data set with MDA-MB-231 and in the data set on PC-3 were 5.49 µM, greater than 20 µM and greater than 20 µM, respectively.

As for `CCC(=O)Nc1nc2ccc(-c3ccc4ncn(C)c(=O)c4c3)cc2[nH]1`, the IC50 with SH-SY5Y was 18.1 µM; in the data set on MDA-MB-231, 13.5 µM; with PC-3, greater than 20 µM.

`CCS(=O)(=O)Nc1nc2ccc(-c3ccc4ncn(CCN5CCOCC5)c(=O)c4c3)cc2[nH]1`: the IC50 in the data set on SH-SY5Y, in the data set on MDA-MB-231 and in the data set on PC-3 was greater than 20 µM in each case.

As to `COC(=O)Nc1nc2ccc(-c3ccc4ncn(CCN5CCOCC5)c(=O)c4c3)cc2[nH]1`, the IC50 in the data set with SH-SY5Y, in the data set with MDA-MB-231 and in the data set with PC-3 was greater than 20 µM in each case. The solubility result in data set [1] was “Soluble”.

`O=C(Nc1nc2ccc(-c3ccc4ncn(CCN5CCOCC5)c(=O)c4c3)cc2[nH]1)N1CCOCC1`: the IC50 in the data set with SH-SY5Y, in the data set with MDA-MB-231 and with PC-3 was greater than 20 µM in each case.

Turning to `CCC(=O)Nc1nc2ccc(-c3ccc4nc(CN5CCOCC5)n(C)c(=O)c4c3)cc2[nH]1`, the IC50 was determined as 1.08 µM in the data set with SH-SY5Y, 0.94 µM in the data set with MDA-MB-231 and 1.65 µM in the data set on PC-3.

By IC50 is commonly meant the concentration needed to halve the response being measured.
